Activity calls are given as the source filed them. The rule behind the calls is not given here.
Assays:
[1] = target: T1, Bromodomain-containing protein 4 (Homo sapiens, UniProt O60885); assay: Inhibition of biotinylated H4 K5,8,12,16Ac peptide binding to GST-tagged BRD4 bromodomain1 (unknown origin) at 100 uM measured after 60 mins by AlphaScreen assay relative to control
How it was run: (§1)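 AlphaScreen proximity assay measuring binding of the tetra-acetylated (K5,8,12,16Ac) biotinylated histone H4 peptide to recombinant BRD4 BD1 or BD2. Buffer was 50 mM HEPES with BSA, at 1% DMSO in the 10X compound dilutions. Compound, bromodomain, peptide and histidine-conjugated acceptor beads were incubated 60 min at room temperature. Streptavidin donor beads were then added for 30 min in the dark, and the endpoint Alpha signal read. Inhibition taken at 100 µM, mean of three independent experiments.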

[2] = Antifibrotic activity against human LX2 cells assessed as reduction in cell growth measured after 48 hrs by MTT assay; assay type: functional, cell-based; conditions: LX-2, 48 h
How it was run: (§2)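 Cells grown at 37 °C in 5% CO2. MCF-7, A549 and HT-29 cells were kept in RPMI 1640 with 10% FBS and pen/strep. HepG2, A375, NRK-49F and LX-2 cells were kept in high-glucose DMEM with 10% FBS and pen/strep. HLF-1 cells were kept in DMEM/F-12 (1:1) with 10% FBS. Cells seeded for exponential growth, exposed to a concentration range for 48 h, then MTT added for 4 h at 37 °C. Formazan dissolved in DMSO, absorbance read at 490 nm, IC50 fitted.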

[3] = target: T1, Bromodomain-containing protein 4; assay: Inhibition of biotinylated H4 K5,8,12,16Ac peptide binding to GST-tagged BRD4 bromodomain2 (unknown origin) at 100 uM measured after 60 mins by AlphaScreen assay relative to control; how it was run: as §1
A-375 [4] = assay: Induction of apoptosis in human A375 cells at 10 uM measured after 24 hrs by Annexin V-FITC/propidium iodide staining based fluorescence microscopic analysis; assay type: functional, cell-based
MCF7 = assay: Antiproliferative activity against human MCF7 cells assessed as reduction in cell growth measured after 48 hrs by MTT assay; assay type: functional, cell-based; conditions: MCF7, 48 h; how it was run: as §2
A549 = assay: Antiproliferative activity against human A549 cells assessed as reduction in cell growth measured after 48 hrs by MTT assay; assay type: functional, cell-based; conditions: A549, 48 h; how it was run: as §2
HT-29 = assay: Antiproliferative activity against human HT-29 cells assessed as reduction in cell growth measured after 48 hrs by MTT assay; assay type: functional, cell-based; conditions: HT-29, 48 h; how it was run: as §2
HepG2 = assay: Antiproliferative activity against human HepG2 cells assessed as reduction in cell growth measured after 48 hrs by MTT assay; assay type: functional, cell-based; conditions: HepG2, 48 h; how it was run: as §2
NRK-49F = assay: Antifibrotic activity against rat NRK-49F cells assessed as reduction in cell growth measured after 48 hrs by MTT assay; assay type: functional, cell-based; how it was run: as §2
A-375 [5] = assay: Antiproliferative activity against human A375 cells assessed as reduction in cell growth measured after 48 hrs by MTT assay; assay type: functional, cell-based; conditions: A-375, 48 h; how it was run: as §2
[6] = Antifibrotic activity against human HLF1 cells assessed as reduction in cell growth measured after 48 hrs by MTT assay; assay type: functional, cell-based; conditions: HLF1, 48 h; how it was run: as §2
L02 = assay: Cytotoxicity against human LO2 cells assessed as reduction in cell growth measured after 24 hrs by MTT assay; assay type: cell-based; conditions: L02, 24 h
[7] = target: T1, Bromodomain-containing protein 4; assay: Inhibition of biotinylated H4 K5,8,12,16Ac peptide binding to GST-tagged BRD4 bromodomain1 (unknown origin) measured after 60 mins by AlphaScreen assay

| Compound | inhibition [1] [%] | IC50 [2] [µM] | inhibition [3] [%] | Activity (A-375 [4]) | IC50 (MCF7) [µM] | IC50 (A549) [µM] | IC50 (HT-29) [µM] | IC50 (HepG2) [µM] | IC50 (NRK-49F) [µM] | IC50 (A-375 [5]) [µM] | IC50 [6] [µM] | IC50 (L02) [µM] | IC50 [7] [µM] |
| --- | --- | --- | --- | --- | --- | --- | --- | --- | --- | --- | --- | --- | --- |
| CC(=O)Cn1c(=O)nc(-c2ccccc2)c2c3c(sc21)CCCC3 | 23.7 | > 300 | 17.2 | – | – | – | – | – | – | – | – | – | – |
| COc1ccc(-c2nc(=O)n(Cc3c(C)noc3C)c3sc4c(c23)CCN(C(C)C)C4)cc1 | 82.9 | 101 | 66.6 | – | – | – | – | – | – | – | – | – | – |
| COc1cc(OC)c2c(=O)[nH]c(-c3cc(C)c(OCCO)c(C)c3)nc2c1 [APABETALONE] | – | 79.7 | – | inactive | > 300 | 53.1 | 236 | 103 | 42 | 241 | 52 | > 100 | – |
| Cn1c(=O)nc(-c2ccccc2)c2c3c(sc21)CCCC3 | 42.6 | > 300 | 66.2 | – | – | – | – | – | – | – | – | – | – |
| CCc1c(C)sc2c1c(-c1ccccc1)nc(=O)n2Cc1c(C)noc1C | 9.5 | > 300 | 17.8 | – | – | – | – | – | – | – | – | – | – |
| Cc1noc(C)c1Cn1c(=O)nc(-c2ccccc2)c2c3c(sc21)CC(C(C)(C)C)CC3 (stereo unspecified) | – | 21.6 | 41.2 | – | > 100 | 29.6 | 20.1 | 10.9 | 23.1 | 8 | 21.3 | – | 8.2 |
| Cc1sc2c(c1C)C(c1ccc(Cl)cc1)=N[C@@H](CC(=O)OC(C)(C)C)c1nnc(C)n1-2 | – | 28.6 | – | Active | 38 | 13.1 | 19.6 | 11.3 | 21.1 | 7.5 | 20.4 | 54.2 | – |
| Cc1noc(C)c1Cn1c(=O)nc(-c2ccccc2)c2c3c(sc21)CC(C)(C)CC3 | 86.6 | > 300 | 44.9 | – | – | – | – | – | – | – | – | – | – |
| CC(=O)C(C)n1c(=O)nc(-c2ccccc2)c2c3c(sc21)CCCC3 (stereo unspecified) | 30 | > 300 | 13.6 | – | – | – | – | – | – | – | – | – | – |
| COc1ccc(-c2nc(=O)n(Cc3cnc(Cl)s3)c3sc4c(c23)CCC(C(C)(C)C)C4)cc1 (stereo unspecified) | – | 12.4 | 57.2 | – | > 100 | 95.1 | 98 | 14.5 | 11.2 | 6.5 | 14.6 | – | 18.5 |
| Cc1noc(C)c1COc1nc(-c2ccc(Cl)c(Cl)c2)c2c3c(sc2n1)CC(C(C)(C)C)CC3 (stereo unspecified) | 32.6 | > 300 | 9.3 | – | – | – | – | – | – | – | – | – | – |
| CC(C)(C)C1CCc2c(sc3c2c(-c2ccccc2)nc(=O)n3Cc2cnc(Cl)s2)C1 (stereo unspecified) | – | 4.2 | 28.3 | – | > 100 | 31.9 | 54.4 | 2.4 | 6 | 14.7 | 7.6 | – | 22.7 |
| Cc1noc(C)c1Cn1c(=O)nc(-c2cccc(Cl)c2)c2c3c(sc21)CC(C(C)(C)C)CC3 (stereo unspecified) | – | 15.3 | 52.3 | – | 25.7 | 18.9 | 19.7 | 3.6 | 8.5 | 15.9 | 12.8 | – | 3.1 |
| COc1ccc(-c2nc(=O)n(Cc3c(C)noc3C)c3sc4c(c23)CCC(C(C)(C)C)C4)cc1 (stereo unspecified) | – | 12.9 | 42.2 | – | 10.4 | 18.9 | 13 | 15.1 | 22.2 | 14.2 | 14.1 | – | 11.4 |
| Cc1noc(C)c1Cn1c(=O)nc(-c2ccccc2)c2c3c(sc21)CCCC3 | 46.4 | 114 | 26.2 | – | – | – | – | – | – | – | – | – | – |
| Cc1noc(C)c1Cn1c(=O)nc(-c2ccc(Cl)cc2)c2c3c(sc21)CC(C(C)(C)C)CC3 (stereo unspecified) | – | 10.4 | 23.4 | – | 78.3 | 66.5 | 33.8 | 26.4 | 26.3 | 13.6 | 18.9 | – | 2.4 |
| CNC(=O)Cn1c(=O)nc(-c2ccccc2)c2c3c(sc21)CCCC3 | 38.5 | > 300 | 3.1 | – | – | – | – | – | – | – | – | – | – |
| COC(=O)C1CCc2c(sc3c2c(-c2ccccc2)nc(=O)n3Cc2c(C)noc2C)C1 (stereo unspecified) | 19 | > 300 | 9 | – | – | – | – | – | – | – | – | – | – |
| COC(=O)c1ccc(-c2nc(=O)n(Cc3c(C)noc3C)c3sc4c(c23)CCC(C(C)(C)C)C4)cc1 (stereo unspecified) | – | 19.6 | 49.7 | – | 38.6 | 19.3 | 17.8 | 12.8 | 8.1 | 8.7 | 6.6 | – | 1.5 |
| CC(C)(C)C1CCc2c(sc3c2c(-c2ccc(Cl)cc2)nc(=O)n3Cc2cnc(Cl)s2)C1 (stereo unspecified) | – | > 300 | – | – | – | – | – | – | – | – | – | – | – |
| O=c1nc(-c2ccc(Cl)cc2)c2c3c(sc2n1Cc1cnc(Cl)s1)CC(c1ccccc1)CC3 (stereo unspecified) | 44.9 | 98.2 | 14.5 | – | – | – | – | – | – | – | – | – | – |
| Cc1noc(C)c1Cn1c(=O)nc(-c2ccccc2)c2c3c(sc21)CCC3 | 23 | > 300 | 19.8 | – | – | – | – | – | – | – | – | – | – |
| Cc1noc(C)c1Cn1c(=O)nc(-c2ccc(Cl)cc2)c2c3c(sc21)CC(c1ccccc1)CC3 (stereo unspecified) | – | 28.8 | 15.1 | – | – | – | – | – | – | – | – | – | 6 |
| Cc1noc(C)c1Cn1c(=O)nc(-c2ccccc2)c2c3c(sc21)CCCCC3 | 84.4 | 140 | 81.2 | – | – | – | – | – | – | – | – | – | – |
| Cc1noc(C)c1Cn1c(=O)nc(-c2ccc(F)cc2)c2c3c(sc21)CC(C(C)(C)C)CC3 (stereo unspecified) | – | 17.3 | 33.2 | – | 33.3 | 49.9 | 10.7 | 63.7 | 23.3 | 14.2 | 14.5 | – | 3.6 |
| CC(C)(C)C1CCc2c(sc3c2c(-c2ccccc2)nc(=O)n3Cc2ncccn2)C1 (stereo unspecified) | 70.4 | 152 | 66.6 | – | – | – | – | – | – | – | – | – | – |
| Cc1noc(C)c1Cn1c(=O)nc(-c2ccccc2Cl)c2c3c(sc21)CC(C(C)(C)C)CC3 (stereo unspecified) | – | 11.3 | 39.5 | – | 69.2 | 16.6 | 19.2 | 30 | 17.2 | 11.1 | 12 | – | 1.6 |

— ChEMBL document CHEMBL4392838, “Binding pocket-based design, synthesis and biological evaluation of novel selective BRD4-BD1 inhibitors” (Bioorg Med Chem, 2019)
